# Data reported in ChEMBL document CHEMBL3600297, “N-Sulfonyl-aminobiaryls as Antitubulin Agents and Inhibitors of Signal Transducers and Activators of Transcription 3 (STAT3) Signaling” (J Med Chem, 2015).
# Active and inactive are the calls of the source. The rule behind the calls is not given here.
# Experiments:
# A549 [1] = test: Induction of microtubule destabilization in human A549 cells at 1 uM after 24 hrs by DAPI staining-based immunofluorescence confocal microscopic analysis; assay type: cell-based
# Summary of the method: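 A549 seeded sparsely on chamber slides and treated 24 h; cold MeOH fixation (−20 °C, 15 min), blocked with 0.1% Triton X-100 in PBS 30 min at 37 °C. Monoclonal anti-β-tubulin 1 h at 37 °C, then FITC anti-mouse IgG, DAPI nuclear counterstain; confocal imaging.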
# Tubulin (Sus scrofa) [2] = biological target: T1, Tubulin (Sus scrofa) (UniProt P02554+P02550); test: Inhibition of porcine tubulin polymerization at 10 uM measured every min for 30 mins by spectrophotometric analysis; assay type: protein assay
# Summary of the method: (§1)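 Cold porcine tubulin (>99% pure) in G-PEM buffer (80 mM PIPES, 2 mM MgCl2, 0.5 mM EGTA, 1 mM GTP, pH 6.9) with 15% glycerol, with or without compound. Kinetic turbidity at 340 nm, read each minute for 30 min at 37 °C. DMSO control.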
# ASPC1 = test: Cytotoxicity against human AsPC1 cells assessed as growth inhibition after 48 hrs by sulforhodamine B assay; assay type: functional; details: ASPC1, 48 h
# Summary of the method: (§2)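 Seeded at (3−5) × 10^3 cells/well. A time-zero plate was TCA-fixed after attachment. Next day, cells got vehicle (0.1% DMSO) or a rising concentration gradient for 48 h, then 10% TCA fixation, 0.4% SRB in 1% AcOH, A515 read. GI50 taken relative to the time-zero absorbance; at least three independent runs, mean ± SD.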
# PC-3 = test: Cytotoxicity against human PC3 cells assessed as growth inhibition after 48 hrs by sulforhodamine B assay; assay type: functional; details: PC-3, 48 h; summary of the method: as §2
# [3] = Cytotoxicity against human Hep3B cells assessed as growth inhibition after 48 hrs by sulforhodamine B assay; assay type: functional, Hep 3B2; summary of the method: as §2
# A549 [4] = test: Cytotoxicity against human A549 cells assessed as growth inhibition after 48 hrs by sulforhodamine B assay; assay type: functional; details: A549, 48 h; summary of the method: as §2
# Tubulin = test: Displacement of [3H]-colchicine from tubulin (unknown origin) preincubated with protein for 1 hr followed by [3H]-colchicine addition measured after 3 hrs by scintillation counting analysis; assay type: protein-complex assay, Homo sapiens
# Tubulin (Sus scrofa) [5] = biological target: T1, Tubulin (Sus scrofa); test: Inhibition of porcine tubulin polymerization measured every min for 30 mins by spectrophotometric analysis; assay type: protein assay; summary of the method: as §1
# A549 [6] = test: Effect on G2/M phase in human A549 cells after 24 hrs by propidium iodide staining-based flow cytometric analysis; assay type: functional, cell-based
# Summary of the method: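 A549 given the indicated concentration for 24 h, fixed in 75% ethanol overnight at −20 °C, washed in cold PBS, 30 min in phosphate–citric acid buffer pH 7.8 at room temperature. Stained with propidium iodide buffer containing 0.1% Triton X-100 and RNase A; DNA content read on a FACScan.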
# T1 sequence (P02550 whole entry, looked up): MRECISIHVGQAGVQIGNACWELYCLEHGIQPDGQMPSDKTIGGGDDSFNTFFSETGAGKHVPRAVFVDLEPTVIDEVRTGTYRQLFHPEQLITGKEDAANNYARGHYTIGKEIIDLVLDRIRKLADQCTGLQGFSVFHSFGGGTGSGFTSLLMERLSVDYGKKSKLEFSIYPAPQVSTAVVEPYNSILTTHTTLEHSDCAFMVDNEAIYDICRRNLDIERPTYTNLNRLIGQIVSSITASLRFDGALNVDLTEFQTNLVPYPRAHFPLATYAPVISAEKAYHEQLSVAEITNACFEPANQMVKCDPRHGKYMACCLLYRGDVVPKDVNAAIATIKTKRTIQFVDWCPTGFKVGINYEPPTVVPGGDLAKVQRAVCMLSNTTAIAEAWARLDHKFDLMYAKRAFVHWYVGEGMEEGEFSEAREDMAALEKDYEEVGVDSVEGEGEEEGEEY
# T1 sequence (P02554 whole entry, looked up): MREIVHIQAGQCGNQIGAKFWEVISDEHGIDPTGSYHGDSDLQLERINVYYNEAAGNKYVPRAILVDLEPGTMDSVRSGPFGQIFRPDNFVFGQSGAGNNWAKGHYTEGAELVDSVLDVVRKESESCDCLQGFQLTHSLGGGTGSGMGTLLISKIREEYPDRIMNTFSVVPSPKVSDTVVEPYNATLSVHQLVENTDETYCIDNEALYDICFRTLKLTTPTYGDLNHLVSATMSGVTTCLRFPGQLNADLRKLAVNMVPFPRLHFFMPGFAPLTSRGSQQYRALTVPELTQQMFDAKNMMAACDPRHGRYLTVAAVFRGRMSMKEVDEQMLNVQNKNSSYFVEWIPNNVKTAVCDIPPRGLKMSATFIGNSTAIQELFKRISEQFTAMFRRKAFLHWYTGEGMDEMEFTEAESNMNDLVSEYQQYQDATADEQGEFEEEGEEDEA
Compound,GI50 (ASPC1) [nM],GI50 (PC-3) [nM],GI50 [3] [nM],GI50 (A549 [4]) [nM],also measured
CC[C@]1(O)C[C@H]2CN(CCc3c([nH]c4ccccc34)[C@@](C(=O)OC)(c3cc4c(cc3OC)N(C=O)[C@H]3[C@@](O)(C(=O)OC)[C@H](OC(C)=O)[C@]5(CC)C=CCN6CC[C@]43[C@@H]65)C2)C1,–,–,–,–,Activity (A549 [1]): Active; inhibition (Tubulin (Sus scrofa) [2]): Active
COc1ccc(S(=O)(=O)N(CCCl)c2ccccc2-c2ccc(C#N)cc2)cc1,4790,6520,1550,1500,–
COc1ccc(S(=O)(=O)Nc2ccccc2-c2ccc(C#N)c(F)c2)cc1,–,–,–,–,IC50 (Tubulin): 670 nM; inhibition (Tubulin (Sus scrofa) [5]): Dose-dependent effect
COc1ccc(S(=O)(=O)Nc2ccccc2-c2ccc(F)c(F)c2)cc1,280,190,150,300,–
Cc1ccc(S(=O)(=O)OCC(=O)Nc2ccc(C(=O)O)c(O)c2)cc1,–,–,–,–,Activity (A549 [6]): inactive
COc1ccc(S(=O)(=O)Nc2cccnc2Nc2ccc(O)cc2)cc1 [ABT-751],4110,620,840,5330,–
